The text below walks through data of ChEMBL document CHEMBL1133118 (J Med Chem, 2000).

SMILES strings stand for the structures.

Experiment [1] addresses Adenosine receptors; A2b & A3 (Homo sapiens) (UniProt P29275+P0DMS8). Briefly: Ratio of binding affinity of human A2B receptor to that of human A3 receptor. It counts as protein assay. A digest of the protocol: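 Ki ratio, n=3-6, 6–8 concentrations. A2B in HEK-293 membranes (20 μg): 40 nM [3H]DPCPX, 50 mM Tris HCl, 10 mM MgCl2, 1 mM EDTA, 0.1 mM benzamidine pH 7.4, 2 IU/mL adenosine deaminase, 60 min at 25 °C, nonspecific with 100 μM NECA. A3 in CHO membranes (50 μg): 1 nM [3H]MRE3008-F20, 120 min at 4 °C.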

For experiment [2], the target named is T1, Adenosine receptor A2b (Homo sapiens, UniProt P29275).
T1 sequence (P29275 whole entry): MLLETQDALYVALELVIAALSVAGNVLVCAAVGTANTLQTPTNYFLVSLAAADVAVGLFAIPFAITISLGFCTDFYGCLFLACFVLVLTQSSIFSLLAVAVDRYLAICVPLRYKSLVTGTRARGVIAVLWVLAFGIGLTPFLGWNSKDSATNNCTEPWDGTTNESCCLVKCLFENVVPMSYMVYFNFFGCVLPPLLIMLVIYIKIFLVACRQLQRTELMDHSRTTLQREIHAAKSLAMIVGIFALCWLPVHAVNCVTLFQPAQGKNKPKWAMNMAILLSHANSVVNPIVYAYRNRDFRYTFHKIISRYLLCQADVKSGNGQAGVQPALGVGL
Briefly: Displacement of [3H]DPCPX from Adenosine A2b receptor expressed in CHO cells. The experiment is classed as cell-based.

Experiment [3] has as its target T2, Adenosine receptor A3 (Homo sapiens, UniProt P0DMS8).
T2 sequence (P0DMS8 whole entry): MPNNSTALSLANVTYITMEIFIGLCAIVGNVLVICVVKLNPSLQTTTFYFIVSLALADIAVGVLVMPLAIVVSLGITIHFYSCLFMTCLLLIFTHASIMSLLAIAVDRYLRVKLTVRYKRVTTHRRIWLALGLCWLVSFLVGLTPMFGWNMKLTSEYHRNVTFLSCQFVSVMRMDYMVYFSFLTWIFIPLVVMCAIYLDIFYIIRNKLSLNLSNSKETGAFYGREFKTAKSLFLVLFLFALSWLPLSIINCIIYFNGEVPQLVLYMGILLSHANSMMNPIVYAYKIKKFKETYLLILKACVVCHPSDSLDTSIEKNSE
Briefly: biochemical.

Experiment [4] concerns the target T3, Adenosine receptor A2a (Homo sapiens, UniProt P29274). As to the kind of experiment: Displacement of [3H]-SCH- 58261 from human adenosine A2A receptor expressed in CHO cells; range 2826-3761. The experiment is classed as cell-based. (In general: Loss of bound radioactivity is the signal in a displacement assay; it reports binding, not function.)
Experiment [5] deals with T4, Adenosine receptor A1 (Homo sapiens, UniProt P30542).
T4 sequence (P30542 whole entry): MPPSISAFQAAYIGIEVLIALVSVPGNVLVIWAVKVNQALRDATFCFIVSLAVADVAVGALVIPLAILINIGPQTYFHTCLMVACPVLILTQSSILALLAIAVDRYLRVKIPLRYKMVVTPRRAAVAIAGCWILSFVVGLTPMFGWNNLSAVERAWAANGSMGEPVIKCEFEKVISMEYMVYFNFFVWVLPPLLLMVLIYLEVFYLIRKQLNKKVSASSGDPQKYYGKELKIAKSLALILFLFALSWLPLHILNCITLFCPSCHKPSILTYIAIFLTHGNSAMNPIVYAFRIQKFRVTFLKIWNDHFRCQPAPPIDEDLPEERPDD
As to the kind of experiment: Tested for inhibitory activity against human adenosine A1 receptor by displacement of [3H]DPCPX expressed in CHO cells; value ranges from 2362-2575. It counts as cell-based.

The target of experiment [6] is T5, Adenosine receptor A3 (Homo sapiens) (UniProt P0DMS8).
T5 sequence (whole entry): T2 sequence (P0DMS8 whole entry)
Briefly: Percentage of blockade by 1 uM of the inhibition by 100 nM IB-MECA-inhibited cAMP accumulation in CHO cells expressing human adenosine A3 receptor. The experiment is classed as functional, cell-based. The gist of the method:
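CHO cells stably expressing human A3 receptor; membranes in 50 mM Tris HCl, 10 mM MgCl2, 1 mM EDTA pH 7.4 with 5 μM GTP, 0.5 mM […] and 2.0 IU/mL adenosine deaminase. Preincubated 10 min at 37 °C, then IB-MECA (100 nM) and/or antagonist with 1 mM ATP and 10 μM forskolin for 10 min. Boiled 2 min. cAMP read by [3H]cAMP competition with adrenal binding protein.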
(In general: Cyclic AMP is a second messenger, typically raised through Gs and lowered through Gi signalling.)

The target of experiment [7] is Adenosine receptors; A1 & A3 (Homo sapiens) (UniProt P30542+P0DMS8). As to the kind of experiment: Ratio of binding affinity of human A1 receptor to that of human A3 receptor. The experiment is classed as protein assay. The gist of the method:
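Ki ratio from displacement in CHO membranes, 6–8 concentrations, n=3-6, filtration counting. A1: 1 nM [3H]DPCPX, 50 μg protein, 120 min at 25 °C, nonspecific with 10 μM CHA. A3: 1 nM [3H]MRE3008-F20, 50 μg protein, Tris/10 mM MgCl2 pH 7.4, 120 min at 4 °C, nonspecific with 1 μM MRE3008-F20.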

The target in experiment [8] is T1, Adenosine receptor A2b. As to the kind of experiment: Displacement of [3H]DPCPX from Adenosine A2b receptor expressed in […]; range 56-75. The experiment is classed as cell-based.
For experiment [9], the target named is T2, Adenosine receptor A3. Briefly: Displacement of [3H]MRE3008-F20 from human adenosine A3 receptor expressed in CHO cells; range 285-385. The experiment is classed as cell-based.
For experiment [10], the target named is T3, Adenosine receptor A2a. Briefly: Displacement of [3H]-SCH- 58261 from human adenosine A2A receptor expressed in CHO cells; range 1.70-2.10. The experiment is classed as cell-based. The gist of the method: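 Membranes from CHO cells stably expressing human A2A receptor, grown in DMEM/F12 without nucleosides, resuspended in 50 mM Tris HCl, 10 mM MgCl2, pH 7.4; 50 μg protein/assay. Competition with [3H]SCH 58261 at 6–8 or more compound concentrations, 60 min at 25 °C; nonspecific binding with 50 μM NECA. Filtration on GF/B filters, scintillation counting; n=3-6.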

The target of experiment [11] is T4, Adenosine receptor A1. Briefly: Displacement of [3H]DPCPX from human adenosine A1 receptor expressed in CHO cells; range 323-378. It counts as cell-based.
The target of experiment [12] is T2, Adenosine receptor A3. Briefly: Inhibition of cAMP accumulation in CHO cells expressing human adenosine A3 receptor; range 2.8-8.1. It counts as functional, cell-based.
The target of experiment [13] is T2, Adenosine receptor A3. Briefly: biochemical. The source holds these as a separate data set.
The target of experiment [14] is T5, Adenosine receptor A3 (Homo sapiens). The conditions noted are these: CHO, 1 uM.
In experiment [15] the target is T1, Adenosine receptor A2b. Briefly: Displacement of [3H]DPCPX from Adenosine A2b receptor expressed in […]; range 157-268. It counts as cell-based.
Experiment [16] addresses T3, Adenosine receptor A2a. As to the kind of experiment: Displacement of [3H]-SCH- 58261 from human adenosine A2A receptor expressed in CHO cells; range 1024-1396. It counts as cell-based.
The target of experiment [17] is T4, Adenosine receptor A1. As to the kind of experiment: Displacement of [3H]DPCPX from human adenosine A1 receptor expressed in CHO cells; range 267-453. It counts as cell-based.
Experiment [18] deals with T3, Adenosine receptor A2a. Briefly: Displacement of [3H]-SCH- 58261 from human adenosine A2A receptor expressed in CHO cells; range 730-1100. It counts as cell-based.
The target of experiment [19] is T1, Adenosine receptor A2b. As to the kind of experiment: Displacement of [3H]DPCPX from Adenosine A2b receptor expressed in HEK-293 cells; range 3828-4817.
For experiment [20], the target named is T2, Adenosine receptor A3. As to the kind of experiment: Displacement of [3H]MRE3008-F20 from human adenosine A3 receptor expressed in CHO cells; range 3228-3614. It counts as cell-based.
The target of experiment [21] is T2, Adenosine receptor A3. Briefly: Displacement of [3H]MRE3008-F20 from human adenosine A3 receptor expressed in CHO cells; range 0.85-0.98. The experiment is classed as cell-based.
The target of experiment [22] is T1, Adenosine receptor A2b. As to the kind of experiment: Displacement of [3H]-DPCPX from Adenosine A2b receptor expressed in CHO cells; range 50-63. It counts as cell-based. To be noted: in the assay text read “HEK-293 cells” for “CHO cells”. A digest of the protocol:
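Human recombinant A2B receptor was expressed in HEK-293 cell membranes (20 μg protein). Incubated with 40 nM [3H]DPCPX in 50 mM Tris HCl, 10 mM MgCl2, 1 mM EDTA, 0.1 mM benzamidine, pH 7.4, with 2 IU/mL adenosine deaminase, at least 6–8 test concentrations, 60 min, 25 °C. Nonspecific binding was taken with 100 μM NECA; n=3-6.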

Experiment [23] concerns the target T2, Adenosine receptor A3. As to the kind of experiment: Inhibition of cAMP accumulation in CHO cells expressing human adenosine A3 receptor; range 4.0-7.5. It counts as functional, cell-based.
In experiment [24] the target is T5, Adenosine receptor A3 (Homo sapiens). To be noted: CHO, 1 uM. This is another data set of the same source.

T3 sequence (P29274 whole entry): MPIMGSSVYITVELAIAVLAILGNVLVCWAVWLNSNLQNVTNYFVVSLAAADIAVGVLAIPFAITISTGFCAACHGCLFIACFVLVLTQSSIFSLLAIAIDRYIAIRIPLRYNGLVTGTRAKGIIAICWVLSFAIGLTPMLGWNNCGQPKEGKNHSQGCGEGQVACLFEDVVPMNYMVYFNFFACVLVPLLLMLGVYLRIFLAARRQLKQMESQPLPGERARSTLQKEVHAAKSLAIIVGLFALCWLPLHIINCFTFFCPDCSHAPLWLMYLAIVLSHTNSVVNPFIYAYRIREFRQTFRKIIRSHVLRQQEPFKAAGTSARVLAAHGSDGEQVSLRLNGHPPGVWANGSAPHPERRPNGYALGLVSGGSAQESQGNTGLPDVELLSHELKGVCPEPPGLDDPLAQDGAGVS

Take `COc1ccc(NC(=O)Nc2nc3nn(CCc4cccc5ccccc45)cc3c3nc(-c4ccco4)nn23)cc1`: the Ratio in [1] was over 625; in experiment [7], 154. The inhibition constant Ki (as a rule, a dissociation constant, usually derived from enzyme kinetics or from competition with a known ligand) at Adenosine receptor A2b [2] is over 10000 nM; on Adenosine receptor A3 [3], 16 nM; on Adenosine receptor A2a [4], 3260 nM; on Adenosine receptor A1 [5], 2470 nM. In [6], the inhibition (usually the relative decrease from the control value, in per cent) turned out to be 52%.

On to `CCn1cc2c(nc(N)n3nc(-c4ccco4)nc23)n1`, for which the Ratio in experiment [1] came to 0.19; in experiment [7] it was 0.015. In addition, the Ki at Adenosine receptor A2b [8] came to 65 nM; on Adenosine receptor A3 [9], 331 nM; at Adenosine receptor A2a [10] it was 1.95 nM. The same compound had an inhibition in experiment [6] of 25%.

Regarding `Cn1cc2c(nc(NC(=O)Nc3cccc(Cl)c3)n3nc(-c4ccco4)nc23)n1`, the figures for the Ratio in experiment [1] and in [7] were 512 and 875, respectively. For the same compound, the Ki was 350 nM on Adenosine receptor A1 [11], 0.4 nM on Adenosine receptor A3 [13], 205 nM at Adenosine receptor A2b [15] and 1200 nM on Adenosine receptor A2a [16]. Besides, the IC50 (commonly the point on the concentration scale where inhibition reaches its midpoint) on Adenosine receptor A3 [12] amounted to 4.8 nM. Also, the inhibition in experiment [14] came to 92%.

With `Nc1nc2nn(CCc3cccc4ccccc34)cc2c2nc(-c3ccco3)nn12`, the Ratio is 1.26 in experiment [1] and 0.1 in [7]. In addition, the inhibition constant (Ki) was determined as 348 nM on Adenosine receptor A1 [17], 896 nM on Adenosine receptor A2a [18], 4290 nM on Adenosine receptor A2b [19] and 3420 nM at Adenosine receptor A3 [20]. Also, in [6], the inhibition is 4%.

As for `CCCn1cc2c(nc(NC(=O)Nc3cccc(Cl)c3)n3nc(-c4ccco4)nc23)n1`, the Ratio is 62.6 in experiment [1] and 33 in experiment [7]. For the same compound, the values for the Ki on Adenosine receptor A3 [21] and on Adenosine receptor A2b [22] were 0.9 nM and 57 nM, respectively. Also, on Adenosine receptor A3 [23], the concentration for half-maximal inhibition (IC50) stood at 5.5 nM. The compound further registered an inhibition in [24] of 80%.
